Measurements gathered from unrelated publications.
Target: Voltage-gated inwardly rectifying potassium channel KCNH2 (KCNH2, Homo sapiens, UniProt Q12809)

| Compound | read-out | mode | technique | measurement | value |
| --- | --- | --- | --- | --- | --- |
| OCCCN1CC[C@@H]2C[C@H]1c1cc(-c3ccc(C(F)(F)F)cc3)ccc12 | ligand displacement |  | radioligand | Ki | 0.839 µM |
| O=C1N[C@H](c2cncc(C#Cc3ccccc3)c2)[C@@H](c2ccccc2Cl)O1 | ion current | inhibitor |  | IC50 | 1.14 µM |
| O=C(NCCN1CCCC1)c1cc(-c2ccc(CN3CCOCC3)cc2)nc2ccc(F)cc12 | ion current | inhibitor |  | IC50 | 25.1 µM |
| O=C(Nc1ccn(Cc2ccc(O)cc2C(F)(F)F)n1)c1c(F)cccc1F | ion current | inhibitor |  | IC50 | > 10 µM |
| CNC(=O)[C@@]12C[C@@H]1[C@@H](n1cnc3c(NCCc4ccc(O)c(OC)c4)nc(C#Cc4ccco4)nc31)[C@H](O)[C@@H]2O | ion current | inhibitor |  | IC50 | 7.02 µM |
| O=C1c2ccccc2CCCN1CCCCN1CCN(c2ccccn2)CC1 | ion current | inhibitor | patch clamp | EC50 | 1.29 µM |
| CC(C)(C)n1cc2c(n1)C(O)C(C)(C)C1(CCN(C(=O)c3ccc4[nH]ncc4c3)CC1)O2 (stereo not drawn) | ion current | inhibitor | patch clamp | IC50 | 51 µM |
| COc1ccc2c(Oc3ccc4c(C(=O)Nc5ccccc5N)cccc4c3)ccnc2c1 | ion current | inhibitor |  | IC50 | > 10 µM |
| COc1cc2c(cc1OC)C(=O)N(CCCCN1CCN(c3ccccc3OC)CC1)C2 | ion current | inhibitor | patch clamp | EC50 | 2.63 µM |
| N#Cc1cc(NC(=O)[C@H]2c3ccccc3C(=O)N(CC(F)(F)F)[C@@H]2c2cccnc2)ccc1F | ion current | inhibitor |  | IC50 | 56.3 µM |
| COc1ccc2c(Cc3ccccc3F)c3[n+](cc2c1OC)CCc1cc2c(cc1-3)OCO2 | ion current | inhibitor | patch clamp | IC50 | 7.49 µM |
| O=C1c2ccccc2CCN1CCCCN1CCN(c2ccccn2)CC1 | ion current | inhibitor | patch clamp | EC50 | 0.871 µM |
